Hits are enriched below; roughly 3.5% of the tested compounds scored in any of these assays.
MrgX1 allo act: human MrgX1 positive allosteric modulation, primary screen. Q96LB2. MrgX1-HEK293, Fluo-4 calcium flux, FDSS; active compounds read high. B-score at 10 µM. 310,000 compounds, 0.63% hits. AID 588675;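 active means plate-corrected calcium response at least 3 library SD above typical, normal starting fluorescence, not activating the receptor alone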;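 further: compound read alongside a low EC10 to EC30 dose of BAM8-22 agonist; peak minus trough fluorescence over baseline measured at the second addition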
Target sequence (Q96LB2 whole entry, looked up): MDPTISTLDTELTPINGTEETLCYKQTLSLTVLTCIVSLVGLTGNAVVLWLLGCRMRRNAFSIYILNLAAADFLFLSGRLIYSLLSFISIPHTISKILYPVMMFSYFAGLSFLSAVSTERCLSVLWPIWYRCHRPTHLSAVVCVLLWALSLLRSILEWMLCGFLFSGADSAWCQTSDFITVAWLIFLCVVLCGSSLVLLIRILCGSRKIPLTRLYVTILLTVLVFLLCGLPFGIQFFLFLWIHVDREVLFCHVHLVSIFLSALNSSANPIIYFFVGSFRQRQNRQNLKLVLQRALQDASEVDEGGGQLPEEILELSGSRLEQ
RGS4 act: RGS4 potentiation or activation | HEK293 M3R/inducible RGS4, carbachol calcium flux Fluo4; active compounds read low | 310,000 compounds, 0.92% hits | B-score at 10 µM | AID 463111;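 active means B-score of the integrated calcium signal more than 4 SD below the library mean, with starting fluorescence not abnormally high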;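 further: negative B-score means reduced calcium response which marks RGS4 activation or potentiation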
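Also added: carbachol at ECmax as muscarinic agonist stimulus; Assay system: HEK293 cells with stable M3R and inducible RGS4; Timing: overnight RGS4 induction, 30 min dye load 37 °C, 20 min compound RT; Measured by: Fluo4-AM (2 µM) calcium-flux fluorescence, kinetic read.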
MrgX1 antag: human MrgX1 receptor antagonism, primary screen. 310,000 compounds, 1.3% hits. MRGX1-HEK293 calcium flux, Fluo-4, BAM8-22 antagonism; active compounds read low. B-score at 10 µM. AID 588676. Q96LB2;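 active means calcium-response B-score plate-corrected more than 3 library SD below zero, starting fluorescence within 5 deviations, no agonist response on first addition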;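 further: peak minus trough fluorescence over baseline after final BAM8-22 challenge near maximal dose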
MrgX1 ag: agonists of human MrgX1 receptor; AID 588627; B-score at 10 µM; 310,000 compounds, 0.44% hits; Q96LB2; MrgX1-HEK293 cells, Fluo-4 calcium fluorescence, agonist mode; active compounds read high;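 active means calcium response B-score plate-corrected fluorescence ratio at least 3 library SD, with starting fluorescence B-score inside 5 SD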
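times = overnight plating, then 30 min 37 °C plus 30 min room-temperature dye loading | assay system = stable human MrgX1 HEK293 cell line | input = fifteen thousand cells per well | signal = kinetic calcium dye fluorescence, Fluo-4 NW | dosing = compound delivered in addition one of three | read-out = B-scored fluorescence response ratio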
RGS4 inh: human RGS4 inhibition; P49798; HEK293 M3R/RGS4 inducible, Fluo-4 calcium flux; active compounds read high; triggered by carbachol at its EC20; B-score at 10 µM; 310,000 compounds, 0.45% hits; AID 463165;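 active means B-score, a plate-corrected calcium signal, over three deviations above library mean, with baseline fluorescence within five deviations of library mean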;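 further: RGS4 expression induced by doxycycline in cells with stable M3 receptor; B-score is computed from the integrated fluorescence ratio over baseline after carbachol; higher B-score means a larger calcium signal and so more RGS4 inhibition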
Target sequence (P49798 whole entry, looked up): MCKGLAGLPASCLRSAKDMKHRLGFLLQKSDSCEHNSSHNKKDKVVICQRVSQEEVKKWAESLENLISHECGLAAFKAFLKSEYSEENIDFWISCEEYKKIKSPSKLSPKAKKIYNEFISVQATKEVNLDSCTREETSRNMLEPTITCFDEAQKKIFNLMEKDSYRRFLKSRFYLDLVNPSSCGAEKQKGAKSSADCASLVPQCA
MrgX1 ag reconf: confirmation of human MrgX1 receptor agonists; MrgX1-HEK293, Fluo-4 calcium fluorescence, FDSS; shares compounds with MrgX1 ag; 600 compounds, 78% hits; activation, % at 10 µM;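 active means calcium signal rise, corrected for plate position, at least 3 library SD high, with starting brightness within 5 such deviations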; further: reference of the scale not given here
HEK293 Ca flux: MrgX1 antagonist counter-screen hit in parental HEK293 cells; shares compounds with MrgX1 antag; Fluo-4 calcium fluorescence, FDSS; fluorescence ratio F(max-min)/F0 at 10 µM; 4,000 compounds, 2% hits; AID 624111;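 active means duplicate-averaged calcium fluorescence ratio at least three times the standard deviation of buffer wells, a nonspecific response in parental cells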
HEK293 Ca counter: counter-screen for MrgX1 allosteric activators: effect in parental HEK293 cells. shares compounds with MrgX1 antag. parental HEK293 calcium flux, Fluo-4 fluorescence ratio; active compounds read high. fluorescence ratio F(max-min)/F0 at 10 µM. 4,000 compounds, 0.4% hits. AID 624114;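 active means calcium fluorescence ratio, averaged over duplicates, at least 3 SD of the buffer-well ratio, meaning a nonspecific response in receptor-free cells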;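 further: untransfected parental HEK293 lacking MrgX1 used as counterscreen for MrgX1 allosteric activators; fluorescence change taken during the second addition on a kinetic imager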
HEK293 Ca cntr2: counter-screen for MrgX1 activators: effect in parental HEK293 cells | shares compounds with MrgX1 antag | Fluo-4 calcium fluorescence (FDSS); active compounds read high | fluorescence ratio F(max-min)/F0 at 10 µM | 4,000 compounds, 8.7% hits | AID 624115;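 active means calcium fluorescence ratio at least three times the spread of buffer wells, meaning a non-specific response in parental cells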
Large screens that a line does not name were inactive (follow-up assays come after a bar, where shown).

CCCCC(CC)CNC(=O)CN1C(=O)NC2(CCc3ccccc32)C1=O (stereo not drawn)	none
Cc1ccc(S(=O)(=O)C(C#N)c2nc3ccccc3nc2N2CCCC2)cc1 (stereo not drawn)	MrgX1 ag 30 | MrgX1 ag reconf inactive | HEK293 Ca flux inactive | HEK293 Ca counter inactive | HEK293 Ca cntr2 52
O=C(OCC(=O)N1CCN(C(=O)c2ccco2)CC1)c1cc(-c2ccc(Cl)c(Cl)c2Cl)nc2ccccc12	none
CN(C)C=Nc1c(Br)cc(Br)c2nonc12	MrgX1 ag 40 | MrgX1 ag reconf 162% | HEK293 Ca flux inactive | HEK293 Ca counter inactive | HEK293 Ca cntr2 inactive
O=C(NCc1nnnn1-c1ccc(F)c(F)c1)C(=O)c1c[nH]c2ccccc12	none
Cc1cc(=O)oc2ccc(OCC(=O)N3CCC(C)CC3)cc12	MrgX1 ag 28 | MrgX1 ag reconf 215% | HEK293 Ca flux inactive | HEK293 Ca counter inactive | HEK293 Ca cntr2 inactive
COc1ccc(C(=O)NNC(=S)NC(=O)c2ccco2)cc1	MrgX1 ag 84 | MrgX1 ag reconf 486% | HEK293 Ca flux inactive | HEK293 Ca counter inactive | HEK293 Ca cntr2 86
CC(C)(C)c1cc(C(c2cccnc2)N2CCN(CCO)CC2)cc(C(C)(C)C)c1O (stereo not drawn)	MrgX1 ag 32 | MrgX1 ag reconf 263% | HEK293 Ca flux inactive | HEK293 Ca counter inactive | HEK293 Ca cntr2 53
Cc1ccc(S(=O)(=O)N(Cc2ccc([N+](=O)[O-])cc2)C(=O)N2CCN(C)CC2)cc1	none (no result: MrgX1 allo act, MrgX1 antag, MrgX1 ag)
Cc1ccc(C)c2nc3sc(C(=O)N4CCOCC4)c(N)c3cc12	MrgX1 ag 31 | MrgX1 ag reconf 284% | HEK293 Ca flux inactive | HEK293 Ca counter inactive | HEK293 Ca cntr2 82
O=C(O)CCCCCNC(=O)OCC1c2ccccc2-c2ccccc21	none
COc1ccc(-c2csc3ncnc(NCCO)c23)cc1	none
Cc1cc2c(c(=O)o1)C(CCC1CCCCC1)C(C#N)=C(N)O2 (stereo not drawn)	MrgX1 ag 28 | MrgX1 ag reconf inactive | HEK293 Ca flux inactive | HEK293 Ca counter inactive | HEK293 Ca cntr2 inactive
COc1ccc(-n2c(CCc3ccccc3)nnc2SCC(=O)c2ccccc2)cc1	none
O=C(Nc1cccc(O)c1)c1c(O)c2ccccc2[nH]c1=O	none
CCc1ccc(N2CC(C(=O)Nc3cccc(S(=O)(=O)N4CCCC4)c3)CC2=O)cc1 (stereo not drawn)	none
O=C(Cc1ccc(Cl)cc1Cl)OCC(=O)N1CCN(C(=O)c2ccco2)CC1	MrgX1 ag 29 | MrgX1 ag reconf inactive | HEK293 Ca flux inactive | HEK293 Ca counter inactive | HEK293 Ca cntr2 inactive
O=C(c1ccc([N+](=O)[O-])cc1)N1CCSC1c1ccccc1 (stereo not drawn)	none
COc1ccc(C(C)=O)cc1CSC(=N)N	MrgX1 ag 47 | MrgX1 ag reconf 240% | HEK293 Ca flux inactive | HEK293 Ca counter inactive | HEK293 Ca cntr2 inactive
O=C(CCC(=O)Nc1ccc(F)cc1)N/N=C/c1cccnc1	none
Cc1cc2nc3ccc(N(C)C)cc3nc2cc1N	MrgX1 ag 26 | MrgX1 ag reconf 259% | HEK293 Ca flux inactive | HEK293 Ca counter inactive | HEK293 Ca cntr2 inactive
Cc1ccc(S(=O)(=O)Nc2cccc(C(=O)NCC3(N4CCCCC4)CCCCC3)c2)cc1F	none
Cc1c(NS(=O)(=O)c2cc(C(=O)NCc3ccco3)cc(Cl)c2Cl)c(=O)n(-c2ccccc2)n1C	none
O=C(c1ccc(Cl)c(S(=O)(=O)N2CCCC2)c1)N1CCN(c2ccccc2)CC1	none
CSc1ncccc1C(=O)NC1CCN(Cc2ccccc2)CC1	none
Cc1cccc(S(=O)(=O)Nc2ccc(-n3c(C)nc4ccccc4c3=O)cc2)c1	none
COc1ccc2c(c1)cc1n2CCN=C1N	MrgX1 ag 31 | MrgX1 ag reconf 138% | HEK293 Ca flux inactive | HEK293 Ca counter inactive | HEK293 Ca cntr2 inactive
CCOc1ccc(C2/C(=C(\O)c3cccc(OC)c3)C(=O)C(=O)N2c2ccccn2)cc1OC (stereo not drawn)	none
CCCCC(=O)NNC(=S)NC(=O)c1ccc(C)cc1	MrgX1 ag 150 | MrgX1 ag reconf 712% | HEK293 Ca flux inactive | HEK293 Ca counter inactive | HEK293 Ca cntr2 159
COc1cccc(NC(=O)CSC(N)=O)c1	none
COc1cc(OC)cc(C(=O)N[C@H](C(=O)NCc2ccccc2)C(C)C)c1	none
C#CCOc1ccccc1C(N)=O	none
O=C(CCCCC(=O)NC1CCCC1)NC1CCCC1	MrgX1 ag 40 | MrgX1 ag reconf inactive | HEK293 Ca flux inactive | HEK293 Ca counter inactive | HEK293 Ca cntr2 inactive
CCOC(=O)c1ccccc1-c1cn2cc(Cl)ccc2n1	MrgX1 ag 30 | MrgX1 ag reconf 152% | HEK293 Ca flux inactive | HEK293 Ca counter inactive | HEK293 Ca cntr2 inactive
COc1ccc(-c2[nH]c(-c3ccccc3)nc2SCC(=O)NC2CCCC2)cc1	MrgX1 ag 29 | MrgX1 ag reconf 208% | HEK293 Ca flux inactive | HEK293 Ca counter inactive | HEK293 Ca cntr2 46
CCOCCCn1c(=S)[nH]c2cc(C(=O)NCCOC)ccc2c1=O	none
Cc1cc(-c2nn(-c3ccccc3F)cc2CN2CCN(c3ccncc3)CC2)c(C)s1	MrgX1 ag 56 | MrgX1 ag reconf 268% | HEK293 Ca flux inactive | HEK293 Ca counter inactive | HEK293 Ca cntr2 inactive
CN(C)c1ccc(S(=O)(=O)N2CCCCC2)cc1NC(=O)CN1C(=O)NC2(CCCC2)C1=O	none
O=S(=O)(Nc1cccc(-c2ccc3nncn3n2)c1)c1cc(F)ccc1F	MrgX1 ag 45 | MrgX1 ag reconf 204% | HEK293 Ca flux inactive | HEK293 Ca counter inactive | HEK293 Ca cntr2 inactive
O=C(CC1CCCCC1)c1c(O)c2ccccc2oc1=O	MrgX1 ag 87 | MrgX1 ag reconf 428% | HEK293 Ca flux inactive | HEK293 Ca counter inactive | HEK293 Ca cntr2 92
CCOC(=O)Cn1nc(NC(=O)COc2ccc(F)cc2)cc1C	none
CCOC(=O)N1CCN(c2nc(-c3ccc(OC)cc3)no2)CC1	MrgX1 ag 74 | MrgX1 ag reconf inactive | HEK293 Ca flux inactive | HEK293 Ca counter inactive | HEK293 Ca cntr2 inactive
CN(C(=O)COC(=O)c1cc(S(=O)(=O)N2CCOCC2)ccc1F)C1CCS(=O)(=O)C1 (stereo not drawn)	none
O=C(/C=C/NNC(=O)c1ccc(Br)cc1)c1ccccc1	none

Screens deposited in PubChem by Johns Hopkins Ion Channel Center.
